Measured values: ChEMBL document CHEMBL1134584 (J Med Chem, 2001)
One block for each molecule: values may come before it.

Key:
[1] = biological target: T1, Somatostatin receptor type 3 (Homo sapiens, UniProt P32745); assay: Inhibition of [125 I -Tyr]SRIF-14 binding to membranes isolated from CHO-K1 cells expressing cloned human SRIF receptor (sst-3) subtype; type: cell membranes
[2] = biological target: Somatostatin receptor type 1 (Homo sapiens, UniProt P30872); assay: Inhibition of [125 I -Tyr]SRIF-14 binding to membranes isolated from CHO-K1 cells expressing cloned human SRIF receptor (sst-1) subtype; type: cell membranes
Chain of Somatostatin receptor type 1 (P30872 whole entry): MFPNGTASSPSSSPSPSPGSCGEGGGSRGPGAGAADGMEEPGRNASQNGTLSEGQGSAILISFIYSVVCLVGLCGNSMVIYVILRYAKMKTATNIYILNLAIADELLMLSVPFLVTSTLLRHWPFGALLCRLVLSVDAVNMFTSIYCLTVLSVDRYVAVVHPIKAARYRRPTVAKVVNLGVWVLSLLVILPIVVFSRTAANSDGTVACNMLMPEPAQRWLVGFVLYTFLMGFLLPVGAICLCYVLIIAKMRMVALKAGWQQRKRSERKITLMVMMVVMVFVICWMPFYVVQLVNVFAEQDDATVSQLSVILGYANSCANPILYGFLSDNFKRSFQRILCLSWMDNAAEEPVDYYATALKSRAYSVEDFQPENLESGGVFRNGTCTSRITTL

[3] = biological target: Somatostatin receptor type 5 (Homo sapiens, UniProt P35346); assay: Inhibition of [125 I -Tyr]SRIF-14 binding to membranes isolated from CHO-K1 cells expressing cloned human SRIF receptor (sst-5) subtype; type: cell membranes
Chain of Somatostatin receptor type 5 (P35346 whole entry): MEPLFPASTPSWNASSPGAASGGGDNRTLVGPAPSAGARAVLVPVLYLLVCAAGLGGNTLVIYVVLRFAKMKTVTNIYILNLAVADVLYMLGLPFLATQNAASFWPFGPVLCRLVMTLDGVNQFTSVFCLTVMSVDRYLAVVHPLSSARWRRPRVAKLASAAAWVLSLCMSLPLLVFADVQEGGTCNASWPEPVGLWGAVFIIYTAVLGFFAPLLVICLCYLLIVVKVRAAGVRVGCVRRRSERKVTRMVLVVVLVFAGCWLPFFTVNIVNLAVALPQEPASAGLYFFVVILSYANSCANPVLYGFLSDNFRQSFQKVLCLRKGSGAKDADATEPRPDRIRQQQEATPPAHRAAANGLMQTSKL

[4] = biological target: Somatostatin receptor type 4 (Homo sapiens, UniProt P31391); assay: Inhibition of [125 I -Tyr]SRIF-14 binding to membranes isolated from CHO-K1 cells expressing cloned human SRIF receptor (sst-4) subtype; type: cell membranes
Chain of Somatostatin receptor type 4 (P31391 whole entry): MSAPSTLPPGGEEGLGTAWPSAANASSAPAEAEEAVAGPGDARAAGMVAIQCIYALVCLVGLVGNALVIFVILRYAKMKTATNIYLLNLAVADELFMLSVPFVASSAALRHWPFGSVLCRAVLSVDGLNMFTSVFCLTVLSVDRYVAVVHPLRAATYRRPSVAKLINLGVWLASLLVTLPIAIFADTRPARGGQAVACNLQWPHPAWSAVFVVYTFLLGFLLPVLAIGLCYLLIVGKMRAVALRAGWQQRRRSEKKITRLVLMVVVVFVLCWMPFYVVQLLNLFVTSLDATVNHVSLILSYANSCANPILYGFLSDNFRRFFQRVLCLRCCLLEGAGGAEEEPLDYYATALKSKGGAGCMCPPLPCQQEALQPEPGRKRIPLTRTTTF

[5] = biological target: T1, Somatostatin receptor type 3; assay: Inhibitory concentration required to inhibit SRIF-14 induced reduction of cAMP in CHO-K1 cells expressing the human sst3 receptor.; type: functional, cell-based
[6] = biological target: T2, Somatostatin receptor type 2 (Homo sapiens, UniProt P30874); assay: Inhibition of [125 I -Tyr]SRIF-14 binding to membranes isolated from CHO-K1 cells expressing cloned human SRIF receptor (sst-2) subtype; type: cell membranes
T2 sequence (P30874 whole entry): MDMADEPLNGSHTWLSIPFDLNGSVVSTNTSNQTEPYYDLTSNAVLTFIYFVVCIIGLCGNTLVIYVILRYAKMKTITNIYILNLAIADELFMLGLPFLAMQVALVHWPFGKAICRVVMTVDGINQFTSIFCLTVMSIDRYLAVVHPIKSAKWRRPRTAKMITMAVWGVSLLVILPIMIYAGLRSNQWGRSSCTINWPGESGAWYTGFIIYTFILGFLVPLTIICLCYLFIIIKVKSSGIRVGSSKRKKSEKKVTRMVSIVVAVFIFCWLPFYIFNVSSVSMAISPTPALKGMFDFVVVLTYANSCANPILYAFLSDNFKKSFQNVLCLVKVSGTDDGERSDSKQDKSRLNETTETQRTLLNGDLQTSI

[7] = biological target: T2, Somatostatin receptor type 2; assay: Inhibition of [125 I -Tyr]SRIF-14 binding to membranes isolated from CHO-K1 cells expressing each of the cloned human SRIF receptor (sst-2) subtypes; type: cell membranes
In short: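 Stable CHO-K1 clones transfected with human receptor cDNA in pCMV5. Membranes prepared from these cells, 10-20 µg protein/well, incubated with 0.05-0.1 nM [125I-Tyr11]SRIF-14 in 50 mM HEPES pH 7.4, 0.2% BSA, 5 mM MgCl2 plus protease inhibitors, 50-90 min at 37 °C depending on subtype. GF/C filtration, then counting. Nonspecific binding defined with 0.1 µM SRIF-14. Ki obtained by nonlinear regression.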

T1 sequence (P32745 whole entry): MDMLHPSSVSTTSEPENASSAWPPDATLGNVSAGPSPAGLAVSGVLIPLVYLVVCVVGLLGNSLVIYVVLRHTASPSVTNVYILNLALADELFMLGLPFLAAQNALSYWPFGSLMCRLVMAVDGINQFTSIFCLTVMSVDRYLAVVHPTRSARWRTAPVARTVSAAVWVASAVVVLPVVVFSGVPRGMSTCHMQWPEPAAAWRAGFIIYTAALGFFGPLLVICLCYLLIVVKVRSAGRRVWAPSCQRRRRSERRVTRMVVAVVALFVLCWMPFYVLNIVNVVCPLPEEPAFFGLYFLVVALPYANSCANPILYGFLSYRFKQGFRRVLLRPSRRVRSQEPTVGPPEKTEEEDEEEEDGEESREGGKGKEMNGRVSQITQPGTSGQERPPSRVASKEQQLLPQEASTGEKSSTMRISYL

Compound: O=[N+]([O-])c1ccccc1C1N[C@H](c2nc(-c3ccccc3)c[nH]2)Cc2c1[nH]c1ccccc21 (some centres undefined)
- Ki [1]: 200 nM

Compound: COc1ccc(C2N[C@H](c3nc(-c4ccccc4)c[nH]3)Cc3c2[nH]c2ccccc32)cc1 (some centres undefined)
- Ki [1]: 60 nM

Compound: c1ccc(-c2c[nH]c([C@@H]3Cc4c([nH]c5ccccc45)C(c4ccncc4)N3)n2)cc1 (some centres undefined)
- Ki [1]: 320 nM

Compound: CCCCC1(CCCC)N[C@@H](c2nc(-c3ccccc3)cs2)Cc2c1[nH]c1ccccc21
- Ki [1]: 3800 nM

Compound: CCCCC1(CCCC)N[C@H](c2nc(-c3ccccc3)c[nH]2)Cc2c1[nH]c1ccccc21 [listing 1 of 2 here]
- Ki [2]: > 10000 nM
- Ki [3]: 3700 nM
- Ki [1]: 3.4 nM
- Ki [4]: 9800 nM
- IC50 [5]: 6.8 nM
- Ki [6]: > 10000 nM

Compound: CCCCC1(CCCC)N[C@H](c2nc(-c3ccccc3)c[nH]2)Cc2c1[nH]c1ccccc21 [listing 2 of 2 here]
- Ki [1]: 0.79 nM

Compound: c1ccc(-c2c[nH]c(-c3cc4c([nH]c5ccccc54)c(C4CCCCC4)n3)n2)cc1
- Ki [1]: 750 nM

Compound: C[C@@H](c1c[nH]c2ccccc12)[C@@H](NC(=O)N1CCC(n2c(=O)[nH]c3ccccc32)CC1)C(=O)N[C@@H](CCCCN)C(=O)OC(C)(C)C
- Ki [7]: 0.01 nM

Compound: CCCCC1(CCCC)N[C@@H](c2nc(-c3ccccc3)c[nH]2)Cc2c1[nH]c1ccccc21
- Ki [2]: 3700 nM
- Ki [3]: 2200 nM
- Ki [1]: 0.64 nM
- Ki [4]: 7100 nM
- IC50 [5]: 2.7 nM
- Ki [6]: > 10000 nM

Compound: c1ccc(-c2c[nH]c(C3Cc4c([nH]c5ccccc45)C(C4CCCCC4)N3)n2)cc1 (centres undefined)
- Ki [2]: 1800 nM
- Ki [3]: > 10000 nM
- Ki [4]: > 10000 nM
- Ki [6]: > 10000 nM

Compound: c1ccc(-c2c[nH]c([C@@H]3Cc4c([nH]c5ccccc45)C4(N3)C3CC5CC(C3)CC4C5)n2)cc1 (some centres undefined)
- Ki [1]: 84 nM

Compound: CCCCC1(CCCC)N[C@H](c2nc(-c3ccccc3)c(-c3ccccc3)[nH]2)Cc2c1[nH]c1ccccc21
- Ki [1]: 5500 nM

Compound: CCCCC1(CCCC)N[C@@H](c2nc(-c3ccccc3)c[nH]2)Cc2c1sc1ccccc21
- Ki [1]: 430 nM

Compound: CC(=O)N1CCC2(CC1)N[C@@H](c1nc(-c3ccccc3)c[nH]1)Cc1c2[nH]c2ccccc12
- Ki [1]: 71 nM

Continued, values first:

- Ki [2]: 4400 nM
- Ki [3]: > 10000 nM
- Ki [1]: 0.9 nM
- Ki [4]: > 10000 nM
- IC50 [5]: 5.4 nM
- Ki [6]: > 10000 nM
Compound: CC1(C2CCCCC2)N[C@H](c2nc(-c3ccccc3)c[nH]2)Cc2c1[nH]c1ccccc21 (some centres undefined)

- Ki [1]: 28 nM
Compound: CCCCCCC1(CCCCCC)N[C@H](c2nc(-c3ccccc3)c[nH]2)Cc2c1[nH]c1ccccc21

- Ki [1]: 33 nM
Compound: CN(C)c1ccc(C2N[C@H](c3nc(-c4ccccc4)c[nH]3)Cc3c2[nH]c2ccccc32)cc1 (some centres undefined)

- Ki [1]: 11 nM
Compound: CCC1(CC)N[C@H](c2nc(-c3ccccc3)c[nH]2)Cc2c1[nH]c1ccccc21

- Ki [2]: > 10000 nM
- Ki [3]: > 10000 nM
- Ki [1]: 0.92 nM
- Ki [4]: > 10000 nM
- IC50 [5]: 0.84 nM
- Ki [6]: > 10000 nM
Compound: CCCCCC1(CCCCC)N[C@H](c2nc(-c3ccccc3)c[nH]2)Cc2c1[nH]c1ccccc21

- Ki [1]: 6.9 nM
- IC50 [5]: 450 nM
Compound: CCCCCC1(CCCCC)NC(c2nc(-c3ccccc3)c[nH]2)Cc2c1[nH]c1ccc(C)cc21 (centres undefined)

- Ki [1]: 11 nM
Compound: CCCCCC1N[C@H](c2nc(-c3ccccc3)c[nH]2)Cc2c1[nH]c1ccccc21 (some centres undefined)

- Ki [1]: 3.4 nM
- IC50 [5]: 43 nM
Compound: CCCCC1(CCCC)NC(c2nc(-c3ccccc3)c[nH]2)Cc2c1[nH]c1ccc(Cl)cc21 (centres undefined)

- Ki [1]: 17 nM
Compound: CCCCC1(CCCC)NC(c2nc(-c3ccccc3)c[nH]2)Cc2c1[nH]c1ccc(OCc3ccccc3)cc21 (centres undefined)

- Ki [1]: 13 nM
Compound: c1ccc(-c2c[nH]c([C@@H]3Cc4c([nH]c5ccccc45)C4(Cc5ccccc5C4)N3)n2)cc1
